ChEMBL document CHEMBL5653632, “PRMT5 inhibition disrupts splicing and stemness in glioblastoma” (Nat Commun, 2021)
Activity calls are given as the source filed them. No cut-off for these calls is given here.

What was measured:
[1] = Antiproliferative activity against human BT143 cells incubated for 9 to 12 days by IncuCyte zoom live-cell imaging analysis; assay type: functional, cell-based
[2] = Antiproliferative activity against human G583 cells incubated for 9 to 12 days by IncuCyte zoom live-cell imaging analysis; assay type: functional, cell-based
Method in brief: (§1)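 Adherent culture on poly-L-ornithine/laminin in serum-free NS-A medium with EGF and bFGF (10 ng/mL each) and heparin. Nine concentrations (3 nM–30 µM), three technical replicates per dose, DMSO control, medium and drug refreshed every 5 days, run until DMSO wells were confluent (9–20 days). Confluence was imaged live and normalized to DMSO. Curves were taken at the 95th percentile of time to DMSO confluence, and AAC was calculated.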

[3] = Antiproliferative activity against human G800 cells incubated for 9 to 12 days by IncuCyte zoom live-cell imaging analysis; assay type: functional, cell-based; method in brief: as §1
[4] = Antiproliferative activity against human G799 cells incubated for 9 to 12 days by IncuCyte zoom live-cell imaging analysis; assay type: functional, cell-based; method in brief: as §1
[5] = Antiproliferative activity against human G837 cells incubated for 9 to 12 days by IncuCyte zoom live-cell imaging analysis; assay type: functional, cell-based; method in brief: as §1
[6] = Antiproliferative activity against human BT119 cells incubated for 9 to 12 days by IncuCyte zoom live-cell imaging analysis; assay type: functional, cell-based
G411 [7] = experiment: Antiproliferative activity against human G411 cells incubated for 9 to 12 days by IncuCyte zoom live-cell imaging analysis; assay type: functional, cell-based; method in brief: as §1
[8] = Antiproliferative activity against human G702 cells incubated for 9 to 12 days by IncuCyte zoom live-cell imaging analysis; assay type: functional, cell-based; method in brief: as §1
[9] = Antiproliferative activity against human G861 cells incubated for 9 to 12 days by IncuCyte zoom live-cell imaging analysis; assay type: functional, cell-based; method in brief: as §1
[10] = Antiproliferative activity against human G564 cells incubated for 9 to 12 days by IncuCyte zoom live-cell imaging analysis; assay type: functional, cell-based; method in brief: as §1
[11] = Antiproliferative activity against human G876 cells incubated for 9 to 12 days by IncuCyte zoom live-cell imaging analysis; assay type: functional, cell-based; method in brief: as §1
[12] = Antiproliferative activity against human G561 cells incubated for 9 to 12 days by IncuCyte zoom live-cell imaging analysis; assay type: functional, cell-based; method in brief: as §1
[13] = Antiproliferative activity against human BT069 cells incubated for 9 to 12 days by IncuCyte zoom live-cell imaging analysis; assay type: functional, cell-based
[14] = Antiproliferative activity against human G523 cells incubated for 9 to 12 days by IncuCyte zoom live-cell imaging analysis; assay type: functional, cell-based; method in brief: as §1
[15] = Antiproliferative activity against human BT147 cells incubated for 9 to 12 days by IncuCyte zoom live-cell imaging analysis; assay type: functional, cell-based
G561 [16] = experiment: Antiproliferative activity against human G561 cells at 1 uM incubated for 9 to 12 days by IncuCyte zoom live-cell imaging analysis; assay type: functional, cell-based; conditions: time 9-12 day
Method in brief: (§2)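 Adherent GSCs were cultured in serum-free medium with EGF and bFGF on poly-L-ornithine/laminin and plated in triplicate in 96-well plates. They were treated at 1 µM, with 1 µM SGC2096 or 0.05% DMSO as controls, for 9–12 days or until DMSO wells were confluent. Medium with drug was refreshed every 5 days. IncuCyte confluence was imaged every 8 h and normalized to each well's initial confluence.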

G411 [17] = experiment: Antiproliferative activity against human G411 cells at 1 uM incubated for 9 to 12 days by IncuCyte zoom live-cell imaging analysis; assay type: functional, cell-based; conditions: time 9-12 day; method in brief: as §2
G583 [18] = experiment: Antiproliferative activity against human G583 cells at 1 uM incubated for 9 to 12 days by IncuCyte zoom live-cell imaging analysis; assay type: functional, cell-based; conditions: time 9-12 day; method in brief: as §2
[19] = Antiproliferative activity against human HF5205 cells incubated for 9 to 12 days by IncuCyte zoom live-cell imaging analysis; assay type: functional, cell-based; method in brief: as §1
[20] = Antiproliferative activity against human HF7450 cells incubated for 9 to 12 days by IncuCyte zoom live-cell imaging analysis; assay type: functional, cell-based; method in brief: as §1
[21] = Antiproliferative activity against human HF6562 cells incubated for 9 to 12 days by IncuCyte zoom live-cell imaging analysis; assay type: functional, cell-based; method in brief: as §1
[22] = Antiproliferative activity against human G477 cells incubated for 9 to 12 days by IncuCyte zoom live-cell imaging analysis; assay type: functional, cell-based; method in brief: as §1
[23] = Antiproliferative activity against human G626 cells incubated for 9 to 12 days by IncuCyte zoom live-cell imaging analysis; assay type: functional, cell-based; method in brief: as §1
[24] = target: Protein arginine N-methyltransferase 5 (Homo sapiens) (UniProt O14744); experiment: Inhibition of PRMT5 in human G411 cells assessed as reduction in SDMA level at 1 uM after 5 days by Western blot analysis; assay type: cell-based; conditions: time 5.0 day
Chain of Protein arginine N-methyltransferase 5 (Homo sapiens) (O14744 whole entry): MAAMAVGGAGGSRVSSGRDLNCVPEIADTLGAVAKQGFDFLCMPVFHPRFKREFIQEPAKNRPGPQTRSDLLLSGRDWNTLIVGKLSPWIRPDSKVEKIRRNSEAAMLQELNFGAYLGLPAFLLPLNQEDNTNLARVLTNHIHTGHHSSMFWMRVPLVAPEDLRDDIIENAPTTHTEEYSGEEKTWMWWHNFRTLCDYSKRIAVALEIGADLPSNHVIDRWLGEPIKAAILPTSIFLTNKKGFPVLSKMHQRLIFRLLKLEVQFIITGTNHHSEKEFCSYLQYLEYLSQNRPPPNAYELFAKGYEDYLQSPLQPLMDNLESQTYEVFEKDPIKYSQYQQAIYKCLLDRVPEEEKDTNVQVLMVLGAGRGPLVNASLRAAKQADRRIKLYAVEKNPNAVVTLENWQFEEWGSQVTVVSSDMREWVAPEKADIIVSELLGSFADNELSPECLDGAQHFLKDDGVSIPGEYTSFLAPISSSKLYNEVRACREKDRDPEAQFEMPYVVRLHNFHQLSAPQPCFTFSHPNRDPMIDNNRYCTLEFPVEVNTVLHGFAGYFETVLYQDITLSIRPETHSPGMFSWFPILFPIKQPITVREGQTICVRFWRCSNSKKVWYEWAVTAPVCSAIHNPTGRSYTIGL
Method in brief: (§3)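 Symmetric dimethylarginine on SmB/B' was measured by western blot with IRDye secondary antibodies and infrared imaging.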

[25] = target: Protein arginine N-methyltransferase 5 (Homo sapiens) (UniProt O14744); experiment: Inhibition of PRMT5 in human G561 cells assessed as reduction in SDMA level at 1 uM after 5 days by Western blot analysis; assay type: cell-based; conditions: time 5.0 day; method in brief: as §3
[26] = target: Protein arginine N-methyltransferase 5 (Homo sapiens) (UniProt O14744); experiment: Inhibition of PRMT5 in human G583 cells assessed as reduction in SDMA level at 1 uM after 5 days by Western blot analysis; assay type: cell-based; conditions: time 5.0 day; method in brief: as §3
[27] = target: Protein arginine N-methyltransferase 5 (Homo sapiens) (UniProt O14744); experiment: Inhibition of PRMT5 in HFNS cells assessed as reduction in SDMA level at 1 uM after 5 days by Western blot analysis; assay type: cell-based; conditions: time 5.0 day
G561 [28] = experiment: Inhibition of colony formation in human G561 cells assessed as reduction in sphere forming capacity at 1 uM incubated for 14 days by limiting dilution assay; assay type: functional, cell-based; conditions: time 14.0 day
Method in brief: (§4)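 Each GSC line was seeded on non-adherent 96-well plates in 1:2 serial dilutions from 2000 to 4 cells per well, six replicates per dilution, in adherent-culture medium. Treatment was 1 µM, with SGC2096 and DMSO as controls, added on day 1 and replenished weekly. Wells were scored for spheres at 1 and 2 weeks, and sphere frequency was estimated by ELDA (single-hit model). n = 3.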

G411 [29] = experiment: Inhibition of colony formation in human G411 cells assessed as reduction in sphere forming capacity at 1 uM incubated for 14 days by limiting dilution assay; assay type: functional, cell-based; conditions: time 14.0 day; method in brief: as §4
G583 [30] = experiment: Inhibition of colony formation in human G583 cells assessed as reduction in sphere forming capacity at 1 uM incubated for 14 days by limiting dilution assay; assay type: functional, cell-based; conditions: time 14.0 day; method in brief: as §4
[31] = target: Protein arginine N-methyltransferase 5 (Homo sapiens) (UniProt O14744); experiment: Inhibition of PRMT5 in human G729 cells assessed as reduction in SDMA level at 1 uM after 7 days by Western blot analysis; assay type: cell-based; conditions: time 7.0 day
[32] = target: Protein arginine N-methyltransferase 5 (Homo sapiens) (UniProt O14744); experiment: Inhibition of PRMT5 in human G549 cells assessed as reduction in SDMA level at 1 uM after 7 days by Western blot analysis; assay type: cell-based; conditions: time 7.0 day
G411 [33] = experiment: Induction of senescence in human G411 cells at 1 uM after 5 days by SA-beta-galactosidase based assay; assay type: functional, cell-based; conditions: time 5.0 day
Method in brief: (§5)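 GSCs were treated at 1 µM for 5 days, with SGC2096 and DMSO as controls and n = 3. Cells were fixed in 4% paraformaldehyde for 5 min at RT, stained overnight with SA-β-gal solution, and counterstained with nuclear fast red. Blue cells were counted as a fraction of total cells.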

G583 [34] = experiment: Induction of senescence in human G583 cells at 1 uM after 5 days by SA-beta-galactosidase based assay; assay type: functional, cell-based; conditions: time 5.0 day; method in brief: as §5
G729 [35] = experiment: Induction of senescence in human G729 cells at 1 uM after 5 days by SA-beta-galactosidase based assay; assay type: functional, cell-based; conditions: time 5.0 day; method in brief: as §5
G411 [36] = experiment: Induction of apoptosis in human G411 cells at 1 uM after 5 days by Annexin-V staining based IncuCyte live cell imaging analysis; assay type: functional; conditions: time 5.0 day
G583 [37] = experiment: Induction of apoptosis in human G583 cells at 1 uM after 5 days by Annexin-V staining based IncuCyte live cell imaging analysis; assay type: functional; conditions: time 5.0 day
G729 [38] = experiment: Induction of apoptosis in human G729 cells at 1 uM after 5 days by Annexin-V staining based IncuCyte live cell imaging analysis; assay type: functional; conditions: time 5.0 day

SMILES	IC50 [1] [nM]	EC50 [2] [nM]	IC50 [3] [nM]	IC50 [4] [nM]	IC50 [5] [nM]	IC50 [6] [nM]	EC50 (G411 [7]) [nM]	IC50 [8] [nM]	IC50 [9] [nM]	IC50 [10] [nM]	IC50 [11] [nM]	EC50 [12] [nM]	IC50 [13] [nM]	IC50 [14] [nM]	IC50 [15] [nM]	Activity (G561 [16])	Activity (G411 [17])	Activity (G583 [18])	EC50 [19] [nM]	EC50 [20] [nM]	also measured
Nc1ncnc2c1ccn2[C@@H]1O[C@H]([C@H](O)c2ccccc2)[C@@H](O)[C@H]1O	160	15	120	20	40	230	19	20	40	30	30	10	30	10	10	Active	Active	Active	9	3	EC50 [21]: 0.66 nM; EC50 [22]: 40 nM; EC50 [23]: 10 nM; inhibition [24]: Active; inhibition [25]: Active; inhibition [26]: Active; inhibition [27]: Active; inhibition (G561 [28]): Active; inhibition (G411 [29]): Active; inhibition (G583 [30]): Active; inhibition [31]: Active; inhibition [32]: Active; Activity (G411 [33]): Active; Activity (G583 [34]): Active; Activity (G729 [35]): Active; Activity (G411 [36]): Active; Activity (G583 [37]): Active; Activity (G729 [38]): Active
O=C(NC[C@H](O)CN1CCc2ccccc2C1)c1ccnc(NC2CCC2)c1	600	440	16400	680	5010	8640	100	1620	1280	230	2450	1000	690	830	170	Active	Active	Active	7	155	EC50 [21]: 63 nM; EC50 [22]: 3180 nM; EC50 [23]: 480 nM; inhibition [24]: Active; inhibition [25]: Active; inhibition [26]: Active; inhibition [27]: Active; inhibition (G561 [28]): Active; inhibition (G411 [29]): Active; inhibition (G583 [30]): Active; inhibition [31]: Active; inhibition [32]: Active; Activity (G411 [33]): Active; Activity (G583 [34]): Active; Activity (G729 [35]): Active; Activity (G411 [36]): Active; Activity (G583 [37]): Active; Activity (G729 [38]): Active
